Measurements as given in ChEMBL document CHEMBL1148398, “Design, synthesis, and biological evaluation of thio-containing compounds with serum HDL-cholesterol-elevating properties” (2004).

Assays:
[1] = test system: Rattus norvegicus; experiment: Effect of compound on alkaline phosphatase (ALKP) levels in 5th group of normal chow-fed male rats after a dose of 20 mg/kg/day; type: functional, organism-based
Procedure, shortened: (§1)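 Male Sprague–Dawley CD rats (60–80 g) on standard chow under a reversed 12 h light/dark cycle. Compound was suspended in 1.3% Tween 80/0.25% CMC and given as a single daily oral gavage dose for 4 days. Rats were fasted overnight and killed 24 h after the last dose. Serum ALT, AST, ALKP and LDH were read on a clinical analyzer. Weight gain was start versus end weight. Mean ± SEM, n = 6.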

[2] = test system: Rattus norvegicus; experiment: Effect of compound on low-density lipoprotein cholesterol levels in 5th group of normal chow-fed male rats after a dose of 20 mg/kg/day; type: functional, organism-based
Procedure, shortened: (§2)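 Male Sprague–Dawley CD rats, 60–80 g, on standard chow with reverse 12 h light/dark cycle. One oral gavage dose daily for 4 days, suspended in 1.3% Tween 80 and 0.25% CMC. Fasted overnight; sacrificed 24 h after the last dose. Serum TC on clinical analyzer, lipoproteins by FPLC with cholesterol per fraction, T4 on analyzer. Mean ± SEM, six rats per group.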

[3] = test system: Cricetinae gen. sp.; experiment: Effect of compound on aspartate aminotransferase (AST) levels in 2nd group of cholesterol-fed male hamsters at 10 mg/kg/day after 14 days of treatment; details: Mesocricetus auratus
[4] = test system: Rattus norvegicus; experiment: Effect of compound on gain in body weight in 1st group of normal chow-fed male rats after a dose of 1 mg/kg/day; type: functional; procedure, shortened: as §1
[5] = test system: Rattus norvegicus; experiment: Effect of compound on high-density lipoprotein cholesterol levels in 5th group of normal chow-fed male rats after a dose of 20 mg/kg/day; type: functional, organism-based
[6] = test system: Rattus norvegicus; experiment: Effect of compound on gain in body weight in 5th group of normal chow-fed male rats after a dose of 20 mg/kg/day; type: functional; procedure, shortened: as §1
[7] = test system: Rattus norvegicus; experiment: Effect of compound on total plasma cholesterol levels in 6th group of normal chow-fed male rats after a dose of 50 mg/kg/day; type: functional, organism-based
Procedure, shortened: (§3)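 Male Sprague–Dawley CD rats (60–80 g) on Purina 5001 chow with a reverse 12 h light/dark cycle. Dosed once daily by oral gavage for 4 days, suspended in 1.3% Tween 80 / 0.25% CMC. Fasted overnight and bled 24 h after the last dose. Serum TC and glycerol-blanked TG measured enzymatically; VLDL-C by FPLC fractionation with cholesterol assay. n=6, mean ± SEM.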

[8] = test system: Rattus norvegicus; experiment: Effect of compound on high-density lipoprotein cholesterol levels in 2nd group of normal chow-fed male rats after a dose of 2 mg/kg/day; type: functional, organism-based
[9] = test system: Rattus norvegicus; experiment: Effect of compound on low-density lipoprotein cholesterol levels in 2nd group of normal chow-fed male rats after a dose of 2 mg/kg/day; type: functional, organism-based; procedure, shortened: as §2
[10] = test system: Rattus norvegicus; experiment: Effect of compound on total plasma cholesterol levels in 2nd group of normal chow-fed male rats after a dose of 2 mg/kg/day; type: functional, organism-based; procedure, shortened: as §2
[11] = test system: Rattus norvegicus; experiment: Effect of compound on aspartate aminotransferase (AST) levels in 2nd group of normal chow-fed male rats after a dose of 2 mg/kg/day; type: functional, organism-based; procedure, shortened: as §1
[12] = test system: Rattus norvegicus; experiment: Effect of compound on thyroxine levels in 1st group of normal chow-fed male rats after a dose of 1 mg/kg/day; type: functional, organism-based; procedure, shortened: as §2
[13] = test system: Rattus norvegicus; experiment: Effect of compound on thyroxine levels in 4th group of normal chow-fed male rats after a dose of 10 mg/kg/day; type: functional, organism-based; procedure, shortened: as §2
[14] = test system: Rattus norvegicus; experiment: Effect of compound on gain in body weight in 7th group of normal chow-fed male rats after a dose of 100 mg/kg/day; type: functional; procedure, shortened: as §1
[15] = test system: Rattus norvegicus; experiment: Effect of compound on triglycerides level in 1st group of normal chow-fed male rats after a dose of 1 mg/kg/day; type: functional, organism-based; procedure, shortened: as §3
[16] = test system: Rattus norvegicus; experiment: Percent change in total plasma cholesterol in hypercholesterolemic rats dosed at 100 mg/kg/day for 8 days; type: functional
[17] = test system: Rattus norvegicus; experiment: Effect of compound on lactic dehydrogenase (LDH) levels in 1st group of normal chow-fed male rats after a dose of 1 mg/kg/day; type: functional, organism-based; procedure, shortened: as §1
[18] = test system: Cricetinae gen. sp.; experiment: Effect of compound on aspartate aminotransferase (AST) levels in 4th group of cholesterol-fed male hamsters at 100 mg/kg/day after 14 days of treatment; details: Mesocricetus auratus
[19] = test system: Cricetinae gen. sp.; experiment: Effect of compound on thyroxine levels in 2nd group of cholesterol-fed male hamsters at 10 mg/kg/day after 14 days of treatment; details: Mesocricetus auratus
[20] = test system: Cricetinae gen. sp.; experiment: Effect of compound on alkaline phosphatase (ALKP) levels in 2nd group of cholesterol-fed male hamsters at 10 mg/kg/day after 14 days of treatment; details: Mesocricetus auratus
[21] = test system: Rattus norvegicus; experiment: Effect of compound on liver weight in 7th group of normal chow-fed male rats after a dose of 100 mg/kg/day; type: functional
Procedure, shortened: (§4)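 Male Sprague–Dawley CD rats, 60–80 g, on chow with a reverse 12 h light/dark cycle. Given one oral gavage dose daily for 4 days, suspended in 1.3% Tween 80/0.25% CMC. Fasted overnight and sacrificed 24 h after the last dose for blood and liver. Serum liver enzymes read on a clinical analyzer. Six per group, mean ± SEM.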

[22] = Effect on serum lipids in 1st group of normal chow-fed male rats after a dose of 1 mg/kg/day was evaluated as ratio of total plasma cholesterol levels to high-density lipoprotein cholesterol levels; type: functional
Procedure, shortened: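 Male Sprague–Dawley CD rats, 60–80 g, chow-fed, dosed by oral gavage daily for 4 days in 1.3% Tween 80/0.25% CMC. Fasted overnight, bled 24 h after the last dose. Serum total cholesterol by enzymatic reagent; HDL-C from cholesterol in FPLC fractions; TPC/HDL-C ratio calculated. Six per group, mean ± SEM.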

[23] = test system: Rattus norvegicus; experiment: Effect of compound on alanine aminotransferase (ALT) levels in 4th group of normal chow-fed male rats after a dose of 10 mg/kg/day
[24] = test system: Cricetinae gen. sp.; experiment: Effect of compound on low-density lipoprotein cholesterol levels in 4th group of cholesterol-fed male hamsters at 100 mg/kg/day after 14 days of treatment; details: Mesocricetus auratus
[25] = test system: Rattus norvegicus; experiment: Effect of compound on high-density lipoprotein cholesterol levels in 1st group of normal chow-fed male rats after a dose of 1 mg/kg/day; type: functional, organism-based
[26] = test system: Rattus norvegicus; experiment: Effect of compound on very low-density lipoprotein cholesterol levels in 1st group of normal chow-fed male rats after a dose of 1 mg/kg/day; type: functional, organism-based; procedure, shortened: as §3
[27] = test system: Rattus norvegicus; experiment: Effect of compound on very low-density lipoprotein cholesterol levels in 6th group of normal chow-fed male rats after a dose of 50 mg/kg/day; type: functional, organism-based; procedure, shortened: as §3
[28] = test system: Rattus norvegicus; experiment: Effect of compound on liver weight in 1st group of normal chow-fed male rats after a dose of 1 mg/kg/day; type: functional; procedure, shortened: as §4
[29] = test system: Mesocricetus auratus; experiment: Effect of compound on gain in body weight in 1st group of cholesterol-fed male hamsters at 3 mg/kg/day after 14 days of treatment

CCN1CC(=O)N(c2cc(Cl)ccc2C)C1=S
Level [1]: 385 U l-1 | Serum level [2]: 8.5 mg/dL | Level [3]: 345 U l-1 | Body weight [4]: 26.3 g | Serum level [5]: 58 mg/dL | Body weight [6]: 30.3 g | Serum level [7]: 101 mg/dL | Serum level [8]: 41 mg/dL | Serum level [9]: 5.7 mg/dL | Serum level [10]: 56 mg/dL | Level [11]: 195 U l-1 | Serum level [12]: 3.65 µg/dL | Serum level [13]: 3.98 µg/dL | Body weight [14]: 22.5 g | Serum level [15]: 18 mg/dL | Change [16]: 53% | Level [17]: 724 U l-1 | Level [18]: 424 U l-1 | Serum level [19]: 5.73 µg/dL | Level [20]: 147 U l-1 | Liver weight [21]: 7.8 g | Ratio [22]: 1.45 | Level [23]: 58 U l-1 | Serum level [24]: 102 mg/dL | Serum level [25]: 38 mg/dL | Serum level [26]: 4.3 mg/dL | Serum level [27]: 6.5 mg/dL | Liver weight [28]: 8.4 g | Body weight [29]: 10.2 g
